We go through four molecules from ChEMBL document CHEMBL1148450, “Novel amino acid derived natural products from the ascidian Atriolum robustum: identification and pharmacological characterization of a unique adenosine derivative” (J Med Chem, 2004).

For orientation: IC50 means the concentration that inhibits the measured activity by half. A higher IC50 goes with weaker potency in that assay. As a reminder, the Ki is the equilibrium dissociation constant of an inhibitor or competing ligand from its target. Lower therefore signals a stronger hold on the target.

Test [1] has as its target T1, Adenosine receptor A1 (Rattus norvegicus, UniProt P25099).
T1 sequence (P25099 whole entry): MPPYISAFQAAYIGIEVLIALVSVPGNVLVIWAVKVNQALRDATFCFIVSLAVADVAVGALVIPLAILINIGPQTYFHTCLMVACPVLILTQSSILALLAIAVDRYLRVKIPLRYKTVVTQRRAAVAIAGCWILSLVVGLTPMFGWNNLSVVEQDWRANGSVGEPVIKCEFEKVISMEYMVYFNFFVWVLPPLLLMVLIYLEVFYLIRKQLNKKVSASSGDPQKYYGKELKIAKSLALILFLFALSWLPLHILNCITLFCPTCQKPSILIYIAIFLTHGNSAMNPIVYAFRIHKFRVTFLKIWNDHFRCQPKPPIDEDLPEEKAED
Kind of test: Displacement of [3H]DPCPX from adenosine A1 receptor of rat cortical membranes without GTP. The test is classed as cell membranes, Membrane. A digest of the protocol: (§1)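 Cortical A1 assay as for [3H]CCPA (50 mM Tris-HCl pH 7.4, 23 °C, 90 min, ~70 µg/mL protein) but with [3H]DPCPX as radioligand and 10 µM unlabeled DPCPX for nonspecific binding. Curves were run without and with 100 µM GTP and fitted by nonlinear regression to apparent IC50s. GTP shift = IC50(+GTP)/IC50(−GTP). Two experiments, each in duplicate.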
For orientation: Displacement assays read how much labelled ligand stays bound in the presence of the test substance.

In test [2] the target is T1, Adenosine receptor A1. In words: Displacement of [3H]DPCPX from adenosine A1 receptor of rat cortical membranes with GTP. Format: cell membranes, Membrane. The gist of the method: as §1
The target in test [3] is T2, Adenosine receptor A1 (Rattus norvegicus) (UniProt P25099).
T2 sequence (whole entry): T1 sequence (P25099 whole entry)
In words: Binding affinity against adenosine A1 receptor in the presence of GTP relative to the absence of GTP.

Test [4] deals with T3, Adenosine receptor A2a (Rattus norvegicus, UniProt P30543). In words: Displacement of [3H]-MSX-2 from Adenosine A2A receptor of rat striatal membranes. Format: cell membranes, Membrane. The gist of the method: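 Rat striatal membranes (protein ca. 70 µg/mL) were incubated with 1 nM [3H]MSX-2 in 50 mM Tris-HCl, pH 7.4, for 30 min at 23 °C. […] Filtration was on PEI-presoaked GF/B filters with scintillation counting. Seven to nine concentrations (DMSO stock) spanned 3 log units; three experiments, each in duplicate.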

The target in test [5] is T1, Adenosine receptor A1. Kind of test: Displacement of [3H]CCPA from Adenosine A1 receptor of rat cortical membranes. Format: cell membranes, Membrane. The gist of the method: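 A1 binding used rat cortical membranes (ca. 70 µg/mL protein) with 0.5 nM [3H]CCPA in 50 mM Tris-HCl, pH 7.4, for 90 min at 23 °C. 10 µM 2-chloroadenosine defined nonspecific binding. Separation was by GF/B filtration and scintillation counting. Inhibition curves had seven to nine concentrations across 3 orders of magnitude; three separate experiments, each in duplicate.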

Test [6] concerns the target T1, Adenosine receptor A1. In words: Displacement of [3H]DPCPX from rat Adenosine A1 receptor of cortical membranes. The test is classed as cell membranes, Membrane. The gist of the method: as §1
In test [7] the target is T4, Adenosine receptor A3 (Homo sapiens, UniProt P0DMS8).
T4 sequence (P0DMS8 whole entry): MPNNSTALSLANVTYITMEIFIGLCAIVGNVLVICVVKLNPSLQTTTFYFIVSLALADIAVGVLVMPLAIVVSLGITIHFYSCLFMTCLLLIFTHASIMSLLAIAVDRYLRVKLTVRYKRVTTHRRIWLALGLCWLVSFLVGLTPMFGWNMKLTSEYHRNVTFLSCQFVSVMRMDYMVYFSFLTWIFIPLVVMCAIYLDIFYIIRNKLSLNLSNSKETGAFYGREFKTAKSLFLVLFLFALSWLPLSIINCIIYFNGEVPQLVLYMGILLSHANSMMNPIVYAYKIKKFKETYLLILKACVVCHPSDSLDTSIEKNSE
In words: Displacement of [3H]PSB-11 from human adenosine A3 receptor expressed in CHO cells. Format: cell-based. The gist of the method: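 Membranes came from CHO cells stably expressing human A3AR. They were incubated with 0.5 nM [3H]PSB-11 in 50 mM Tris-HCl, pH 7.4, for 45 min, and 100 µM R-PIA defined nonspecific binding. Bound radioactivity was collected on GF/B filters and scintillation-counted. Seven to nine test concentrations were used; run twice, each in duplicate.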

Test [8] deals with T4, Adenosine receptor A3. In words: Inhibition of forskolin-stimulated cAMP accumulation in chinese hamster ovary cell membranes expressing human adenosine A3 receptor. Format: functional, cell-based. In general terms: Cyclic AMP is a second messenger, typically raised through Gs and lowered through Gi signalling.
Test [9] has as its target T5, Adenosine receptor A3 (Homo sapiens) (UniProt P0DMS8).
T5 sequence (whole entry): T4 sequence (P0DMS8 whole entry)
Kind of test: Percent efficacy for inhibition of human adenosine A3 receptor activity relative to NECA. The test is classed as functional.

Test [10] concerns the target T6, Adenosine receptor A2b (Homo sapiens, UniProt P29275).
T6 sequence (P29275 whole entry): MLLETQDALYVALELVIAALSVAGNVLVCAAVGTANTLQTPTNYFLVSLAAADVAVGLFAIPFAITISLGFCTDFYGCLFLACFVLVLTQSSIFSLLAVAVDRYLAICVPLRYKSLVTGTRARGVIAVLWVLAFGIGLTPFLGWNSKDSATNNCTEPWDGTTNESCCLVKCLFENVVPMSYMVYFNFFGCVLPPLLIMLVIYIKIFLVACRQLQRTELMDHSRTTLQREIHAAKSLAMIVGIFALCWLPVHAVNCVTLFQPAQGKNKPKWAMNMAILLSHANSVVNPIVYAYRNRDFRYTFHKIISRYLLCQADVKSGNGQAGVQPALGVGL
In words: Displacement of [3H]PSB-298 from human adenosine A2B receptor expressed in HEK293 cells at 10 uM. Format: cell-based.

For test [11], the target named is T3, Adenosine receptor A2a. Kind of test: Displacement of [3H]NECA from Adenosine A2A receptor of rat striatal membranes. Format: cell membranes, Membrane.
The target of test [12] is T1, Adenosine receptor A1. Kind of test: Displacement of [3H]CCPA from adenosine A1 receptor of rat cortical membranes. Format: cell membranes, Membrane. A digest of the protocol:
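Rat brain cortical membranes at about 70 µg/mL protein, with 0.5 nM [3H]CCPA in 50 mM Tris-HCl pH 7.4, 23 °C for 90 min. Nonspecific binding was set with 10 µM 2-chloroadenosine. Bound ligand was collected by GF/B filtration and counted by scintillation. The test compound came from DMSO at 7–9 concentrations spanning 3 orders of magnitude. Three experiments were run, each in duplicate.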

For test [13], the target named is T1, Adenosine receptor A1. In words: Displacement of [3H]DPCPX from adenosine A1 receptor of rat cortical membranes. Format: cell membranes, Membrane. The gist of the method:
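Run as the rat cortical membrane A1 assay (50 mM Tris-HCl pH 7.4, 23 °C, 90 min) but with [3H]DPCPX as radioligand. Nonspecific binding was set with 10 µM unlabeled DPCPX. Binding was measured without and with 100 µM GTP, and IC50 came from nonlinear regression. GTP shift is the IC50 with GTP divided by the IC50 without GTP. Two experiments were run, each in duplicate.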

Test [14] concerns the target T1, Adenosine receptor A1. Kind of test: Displacement of [3H]R-PIA from adenosine A1 receptor of rat cortical membranes. Format: cell membranes, Membrane.
Test [15] concerns the target T6, Adenosine receptor A2b. In words: Binding affinity towards human adenosine A2B receptor in VA13 fibroblasts as […] at 10 uM; Less than 10% inhibition. The test is classed as functional.
The target of test [16] is T6, Adenosine receptor A2b. In words: Displacement of [3H]PSB-298 from human adenosine A2B receptor expressed in HEK293 cells at 10 uM; Less than 10% inhibition. The test is classed as cell-based.

T3 sequence (P30543 whole entry): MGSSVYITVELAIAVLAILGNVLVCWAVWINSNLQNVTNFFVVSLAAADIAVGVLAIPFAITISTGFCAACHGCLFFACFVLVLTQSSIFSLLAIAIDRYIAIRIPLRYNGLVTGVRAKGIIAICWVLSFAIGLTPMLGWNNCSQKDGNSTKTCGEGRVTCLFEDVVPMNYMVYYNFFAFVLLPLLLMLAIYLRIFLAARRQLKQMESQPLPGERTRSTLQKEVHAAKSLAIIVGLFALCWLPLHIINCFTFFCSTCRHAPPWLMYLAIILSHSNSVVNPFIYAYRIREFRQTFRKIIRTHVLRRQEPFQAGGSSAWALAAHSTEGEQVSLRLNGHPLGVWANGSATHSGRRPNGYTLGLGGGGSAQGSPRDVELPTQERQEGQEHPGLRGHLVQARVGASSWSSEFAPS

Consider `Cn1cnc2c(N)ncnc21`, for which the concentration for half-maximal inhibition (IC50) came out at 12.5 µM at Adenosine receptor A1 [1] and 14.7 µM on Adenosine receptor A1 [2]. Further, in [3], the Ratio stood at 1.2.

Consider `CO/C(=C\c1ccc(O)cc1)C(=O)O[C@@H]1[C@H](OC(=O)/C=C/c2c[nH]cn2)[C@@H](CSC)O[C@H]1n1cnc2c(N)ncnc21`, for which the Ki at Adenosine receptor A2a [4] is 17.1 µM; on Adenosine receptor A1 [5] it was 3.26 µM; at Adenosine receptor A1 [6], 9.45 µM; at Adenosine receptor A3 [7] it was 6.94 µM; on Adenosine receptor A2b [10], > 10 µM. In addition, the IC50 at Adenosine receptor A3 [8] came out at 6.7 µM; at Adenosine receptor A1 [1] it was 23 µM; at Adenosine receptor A1 [2], 143 µM. For the same molecule, in test [9], the Efficacy turned out to be 56%. Moreover, the Ratio in [3] amounted to 6.2.

Turning to `CC(=O)O[C@]1(C(C)=O)CC[C@H]2[C@@H]3C=C(Cl)C4=CC(=O)[C@@H]5C[C@@H]5[C@]4(C)[C@H]3CC[C@@]21C` [CYPROTERONE ACETATE], the IC50 at Adenosine receptor A1 [1] was 0.005 µM; at Adenosine receptor A1 [2], 0.125 µM. The Ratio in [3] is 22.8.

In the case of `CSC[C@H]1O[C@@H](n2cnc3c(N)ncnc32)[C@H](O)[C@@H]1O` [METHYLTHIOADENOSINE], the Ki at Adenosine receptor A2a [4] was found to be 1.13 µM; on Adenosine receptor A2a [11] it was 1180 nM; at Adenosine receptor A1 [12], 150 nM; at Adenosine receptor A1 [13], 210 nM; on Adenosine receptor A1 [14], 240 nM; on Adenosine receptor A3 [7], 0.68 µM. For the same molecule, the values for the Ki at Adenosine receptor A2b [15] and on Adenosine receptor A2b [16] were 8.2 µM and 13.9 µM, respectively. Also, the IC50 on Adenosine receptor A3 [8] stood at 71 µM; at Adenosine receptor A1 [1] it was 0.68 µM; on Adenosine receptor A1 [2], 15.1 µM. The same molecule had an Efficacy in test [9] of 46%. The Ratio in test [3] was determined as 22.2.
